Results on three compounds are retold here after ChEMBL document CHEMBL1146234, “Synthesis and biological evaluation of N-pyrazolyl-N'-alkyl/benzyl/phenylureas: a new class of potent inhibitors of interleukin 8-induced neutrophil chemotaxis” (J Med Chem, 2007).

Each structure is given as a SMILES string. Active and inactive are the calls of the source. No cut-off for these calls is given here.

Mitogen-activated protein kinase 8 (Homo sapiens), sequence (P45983 whole entry): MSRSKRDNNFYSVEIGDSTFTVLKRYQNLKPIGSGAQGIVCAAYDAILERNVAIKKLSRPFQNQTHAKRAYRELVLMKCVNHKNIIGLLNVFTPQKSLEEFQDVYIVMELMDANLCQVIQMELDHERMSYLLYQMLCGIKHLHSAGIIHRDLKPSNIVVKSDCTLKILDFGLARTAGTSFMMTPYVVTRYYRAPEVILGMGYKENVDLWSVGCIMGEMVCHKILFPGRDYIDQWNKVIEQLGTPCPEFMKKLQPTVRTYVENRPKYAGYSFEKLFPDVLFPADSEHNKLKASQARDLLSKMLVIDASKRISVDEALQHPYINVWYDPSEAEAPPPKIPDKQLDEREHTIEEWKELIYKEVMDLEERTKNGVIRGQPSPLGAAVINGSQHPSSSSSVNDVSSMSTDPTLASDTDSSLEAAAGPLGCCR
Mitogen-activated protein kinase 11 (Homo sapiens), sequence (Q15759 whole entry): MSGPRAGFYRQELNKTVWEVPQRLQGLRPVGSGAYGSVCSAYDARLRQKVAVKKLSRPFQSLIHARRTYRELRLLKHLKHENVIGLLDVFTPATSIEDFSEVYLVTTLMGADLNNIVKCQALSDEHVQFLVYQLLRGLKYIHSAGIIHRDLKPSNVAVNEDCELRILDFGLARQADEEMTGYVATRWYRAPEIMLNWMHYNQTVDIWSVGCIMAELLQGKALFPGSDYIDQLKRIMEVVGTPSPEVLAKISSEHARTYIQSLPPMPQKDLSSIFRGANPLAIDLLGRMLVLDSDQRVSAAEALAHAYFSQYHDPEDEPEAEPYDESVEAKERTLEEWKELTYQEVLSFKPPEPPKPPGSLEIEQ
Mitogen-activated protein kinase 9 (Homo sapiens), sequence (P45984 whole entry, looked up): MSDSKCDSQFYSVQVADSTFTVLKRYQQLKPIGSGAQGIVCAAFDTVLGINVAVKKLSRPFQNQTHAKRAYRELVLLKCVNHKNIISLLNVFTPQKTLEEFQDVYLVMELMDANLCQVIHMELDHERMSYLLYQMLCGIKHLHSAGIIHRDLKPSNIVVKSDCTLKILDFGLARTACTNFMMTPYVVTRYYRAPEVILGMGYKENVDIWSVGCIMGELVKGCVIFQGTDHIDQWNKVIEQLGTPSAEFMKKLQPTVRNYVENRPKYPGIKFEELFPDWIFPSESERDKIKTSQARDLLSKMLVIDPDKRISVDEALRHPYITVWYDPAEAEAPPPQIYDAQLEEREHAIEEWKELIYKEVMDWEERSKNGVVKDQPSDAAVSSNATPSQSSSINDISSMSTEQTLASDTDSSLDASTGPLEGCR
Proto-oncogene tyrosine-protein kinase Src (Homo sapiens), sequence (P12931 2-536 limits assumed): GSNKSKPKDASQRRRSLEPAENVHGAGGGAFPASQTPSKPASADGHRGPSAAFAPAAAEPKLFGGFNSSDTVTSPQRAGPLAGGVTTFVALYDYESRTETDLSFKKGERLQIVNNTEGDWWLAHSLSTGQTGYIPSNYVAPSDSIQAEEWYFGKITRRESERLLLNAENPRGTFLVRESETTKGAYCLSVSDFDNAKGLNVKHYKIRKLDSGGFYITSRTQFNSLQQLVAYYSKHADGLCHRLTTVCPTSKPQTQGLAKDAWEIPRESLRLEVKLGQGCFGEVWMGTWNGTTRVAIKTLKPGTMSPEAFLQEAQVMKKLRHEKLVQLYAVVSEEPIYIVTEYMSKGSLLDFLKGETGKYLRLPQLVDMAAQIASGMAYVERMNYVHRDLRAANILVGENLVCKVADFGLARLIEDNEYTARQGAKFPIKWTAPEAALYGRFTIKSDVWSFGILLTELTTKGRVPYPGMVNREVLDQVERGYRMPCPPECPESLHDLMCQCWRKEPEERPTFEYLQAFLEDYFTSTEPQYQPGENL

The first assay deals with T1, C-X-C chemokine receptor type 2 (Homo sapiens) (UniProt P25025).
T1 sequence (whole entry): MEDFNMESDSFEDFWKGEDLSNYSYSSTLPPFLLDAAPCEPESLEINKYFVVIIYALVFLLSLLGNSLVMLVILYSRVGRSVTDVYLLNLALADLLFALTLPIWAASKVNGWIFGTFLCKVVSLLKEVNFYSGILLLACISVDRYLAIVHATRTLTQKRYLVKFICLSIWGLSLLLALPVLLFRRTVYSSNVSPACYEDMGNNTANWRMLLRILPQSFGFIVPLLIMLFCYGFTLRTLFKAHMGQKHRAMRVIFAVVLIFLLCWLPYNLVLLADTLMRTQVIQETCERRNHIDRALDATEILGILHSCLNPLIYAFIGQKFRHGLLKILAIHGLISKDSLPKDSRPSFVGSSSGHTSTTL
Kind of assay: Binding affinity to CXCR2.
Settings: not given
Consider `CCOC(=O)c1cnn(CC(O)c2ccccc2)c1NC(=O)NCc1ccccc1` (stereo not drawn), for which the outcome was inactive.

Turning to `CCOC(=O)c1cnn(CC(O)c2ccccc2)c1NC(=O)Nc1ccccc1` (stereo not drawn), the outcome was inactive.

As for `CCOC(=O)c1cnn(CC(O)c2ccccc2)c1NC(=O)NC(C)C` (stereo not drawn), the outcome was inactive.

The next assay has as its target T2, C-C chemokine receptor type 1 (Homo sapiens) (UniProt P32246).
T2 sequence (whole entry): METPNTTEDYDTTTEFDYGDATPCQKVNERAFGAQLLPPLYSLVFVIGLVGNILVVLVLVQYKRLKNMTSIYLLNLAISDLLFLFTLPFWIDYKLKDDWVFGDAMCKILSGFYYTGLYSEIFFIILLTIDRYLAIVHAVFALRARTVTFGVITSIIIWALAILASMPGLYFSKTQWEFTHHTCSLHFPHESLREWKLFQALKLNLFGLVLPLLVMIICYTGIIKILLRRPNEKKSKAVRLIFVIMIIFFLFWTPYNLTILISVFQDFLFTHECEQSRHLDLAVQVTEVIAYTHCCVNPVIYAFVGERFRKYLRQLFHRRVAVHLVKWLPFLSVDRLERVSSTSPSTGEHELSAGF
Kind of assay: Binding affinity to CCR1.
Settings: not given
Take `CCOC(=O)c1cnn(CC(O)c2ccccc2)c1NC(=O)NCc1ccccc1` (stereo not drawn): the result was inactive.

Consider `CCOC(=O)c1cnn(CC(O)c2ccccc2)c1NC(=O)Nc1ccccc1` (stereo not drawn), for which the outcome was inactive.

For `CCOC(=O)c1cnn(CC(O)c2ccccc2)c1NC(=O)NC(C)C` (stereo not drawn), the result was inactive.

A further assay deals with C-C chemokine receptor type 2 (Homo sapiens) (UniProt P41597). Kind of assay: Binding affinity to CCR2.
C-C chemokine receptor type 2 (Homo sapiens), sequence (P41597 whole entry, looked up): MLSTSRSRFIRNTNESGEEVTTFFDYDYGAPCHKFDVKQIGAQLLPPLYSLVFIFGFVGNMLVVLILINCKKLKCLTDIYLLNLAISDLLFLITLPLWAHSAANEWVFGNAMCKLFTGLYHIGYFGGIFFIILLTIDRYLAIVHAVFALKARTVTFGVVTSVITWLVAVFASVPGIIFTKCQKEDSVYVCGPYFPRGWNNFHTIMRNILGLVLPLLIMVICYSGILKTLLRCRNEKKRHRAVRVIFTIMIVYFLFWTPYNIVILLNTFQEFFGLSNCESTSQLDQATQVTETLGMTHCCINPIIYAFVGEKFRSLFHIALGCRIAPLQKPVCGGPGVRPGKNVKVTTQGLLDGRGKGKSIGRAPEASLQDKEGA
Settings: not given
Turning to `CCOC(=O)c1cnn(CC(O)c2ccccc2)c1NC(=O)NCc1ccccc1` (stereo not drawn), the outcome was inactive.

Regarding `CCOC(=O)c1cnn(CC(O)c2ccccc2)c1NC(=O)Nc1ccccc1` (stereo not drawn), the outcome was inactive.

As to `CCOC(=O)c1cnn(CC(O)c2ccccc2)c1NC(=O)NC(C)C` (stereo not drawn), the result was inactive.

In a further assay the target is T3, C-C chemokine receptor type 3 (Homo sapiens) (UniProt P51677).
T3 sequence (whole entry): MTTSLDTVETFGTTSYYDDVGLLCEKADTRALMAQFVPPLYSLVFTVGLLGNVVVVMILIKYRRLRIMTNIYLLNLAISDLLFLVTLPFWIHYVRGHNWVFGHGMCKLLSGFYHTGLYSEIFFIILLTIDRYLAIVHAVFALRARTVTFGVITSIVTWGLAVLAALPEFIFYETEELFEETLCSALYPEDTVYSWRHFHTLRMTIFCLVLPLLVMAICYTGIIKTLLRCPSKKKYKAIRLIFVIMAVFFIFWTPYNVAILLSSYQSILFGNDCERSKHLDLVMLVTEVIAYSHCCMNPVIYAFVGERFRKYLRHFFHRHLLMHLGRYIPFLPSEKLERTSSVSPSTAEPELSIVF
Kind of assay: Binding affinity to CCR3.
Settings: not given
For the compound `CCOC(=O)c1cnn(CC(O)c2ccccc2)c1NC(=O)NCc1ccccc1` (stereo not drawn), the result was inactive.

Take `CCOC(=O)c1cnn(CC(O)c2ccccc2)c1NC(=O)Nc1ccccc1` (stereo not drawn): the result was inactive.

`CCOC(=O)c1cnn(CC(O)c2ccccc2)c1NC(=O)NC(C)C` (stereo not drawn): the result was inactive.

The subject of the next assay is Neutrophil. Kind of assay: Cytotoxicity against human neutrophils assessed as viable cells after 2 hrs. It counts as functional. Also noted: concentration or dose not given beside the values.
Settings: not given
The method, boiled down: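 Human neutrophils (2 × 10⁶/mL) from healthy donors were incubated 2 h at 37 °C under CO₂ in HBSS:PBS (3:1) with 1 mg/mL BSA, with compounds. Membrane integrity was read by fluorescein diacetate/ethidium bromide staining for 10 min at room temperature, under UV dark-field microscopy. Green cells were scored viable; red nuclei were scored necrotic.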
Turning to `CCOC(=O)c1cnn(CC(O)c2ccccc2)c1NC(=O)NCc1ccccc1` (stereo not drawn), the Activity is listed as 90%.

In the case of `CCOC(=O)c1cnn(CC(O)c2ccccc2)c1NC(=O)Nc1ccccc1` (stereo not drawn), the Activity was determined as 90%.

Take `CCOC(=O)c1cnn(CC(O)c2ccccc2)c1NC(=O)NC(C)C` (stereo not drawn): the Activity stood at 90%.

The next assay has as its system Neutrophil. Kind of assay: Inhibition of fMLP-induced neutrophil chemotaxis after 45 mins by Boyden chamber assay. It counts as functional, cell-based. The settings on record: Homo sapiens. Summed up:
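Leading-front Boyden assay with donor neutrophils. Cells were preincubated 15 min at room temperature ± compound. Then 4 × 10⁵ cells were placed above a 3 µm cellulose ester filter, with IL8 or fMLP below. After 45 min at 37 °C, filters were hematoxylin-stained and the leading-front distance was read at ×400, 5 fields per filter, in duplicate. Net migration = stimulated minus spontaneous. IC₅₀ came from nonlinear regression, ≥3 experiments.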
As to `CCOC(=O)c1cnn(CC(O)c2ccccc2)c1NC(=O)NCc1ccccc1` (stereo not drawn), the outcome was inactive.

`CCOC(=O)c1cnn(CC(O)c2ccccc2)c1NC(=O)Nc1ccccc1` (stereo not drawn): the outcome was inactive.

On to `CCOC(=O)c1cnn(CC(O)c2ccccc2)c1NC(=O)NC(C)C` (stereo not drawn), for which the outcome was inactive.

Another assay has as its system Neutrophil. Kind of assay: Reduction of IL8-stimulated F-actin polymerization in human neutrophils.
Settings: not given
It counts as functional. The arrangement: scale not given: the % may be the effect or the level left. Summed up: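 Donor neutrophils were incubated ± compound, washed three times, then stimulated 30 min with medium or 100 nM IL8. Cytospins were stained with Alexa Fluor 488-phalloidin and examined by fluorescence microscopy. Mean fluorescence density came from linear per-cell measurement across ≥5 random fields per slide, in duplicate, ≥3 experiments. Values were given as area percentage, mean ± SD.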
`CCOC(=O)c1cnn(CC(O)c2ccccc2)c1NC(=O)NCc1ccccc1` (stereo not drawn) came in with an Activity of 69%.

`CCOC(=O)c1cnn(CC(O)c2ccccc2)c1NC(=O)Nc1ccccc1` (stereo not drawn) gave an Activity of 97%.

Compound `CCOC(=O)c1cnn(CC(O)c2ccccc2)c1NC(=O)NC(C)C` (stereo not drawn) had an Activity of 97%.

The next assay has as its target Proto-oncogene tyrosine-protein kinase Src (Homo sapiens) (UniProt P12931). Kind of assay: Binding affinity to SRC.
Settings: not given
As to `CCOC(=O)c1cnn(CC(O)c2ccccc2)c1NC(=O)NCc1ccccc1` (stereo not drawn), the result was inactive.

`CCOC(=O)c1cnn(CC(O)c2ccccc2)c1NC(=O)Nc1ccccc1` (stereo not drawn): the outcome was inactive.

Regarding `CCOC(=O)c1cnn(CC(O)c2ccccc2)c1NC(=O)NC(C)C` (stereo not drawn), the result was inactive.

The next assay deals with Tyrosine-protein kinase Fgr (Homo sapiens) (UniProt P09769). Kind of assay: Binding affinity to Fgr.
Tyrosine-protein kinase Fgr (Homo sapiens), sequence (P09769 2-529 limits assumed): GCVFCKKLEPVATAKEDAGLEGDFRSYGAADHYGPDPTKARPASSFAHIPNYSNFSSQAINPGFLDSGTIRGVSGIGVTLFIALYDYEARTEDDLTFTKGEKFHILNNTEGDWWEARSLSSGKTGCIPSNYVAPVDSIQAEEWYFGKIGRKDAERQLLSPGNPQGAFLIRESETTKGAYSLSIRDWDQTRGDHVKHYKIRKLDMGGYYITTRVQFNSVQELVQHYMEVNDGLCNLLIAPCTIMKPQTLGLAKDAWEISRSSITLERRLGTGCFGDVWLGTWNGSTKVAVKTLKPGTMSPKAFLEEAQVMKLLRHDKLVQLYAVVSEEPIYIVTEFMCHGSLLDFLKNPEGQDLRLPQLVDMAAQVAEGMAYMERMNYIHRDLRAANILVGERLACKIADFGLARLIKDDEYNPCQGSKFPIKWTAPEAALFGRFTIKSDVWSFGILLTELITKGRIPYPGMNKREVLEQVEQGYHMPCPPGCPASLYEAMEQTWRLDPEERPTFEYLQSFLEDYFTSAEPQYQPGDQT
Settings: not given
On to `CCOC(=O)c1cnn(CC(O)c2ccccc2)c1NC(=O)NCc1ccccc1` (stereo not drawn), for which the outcome was inactive.

Regarding `CCOC(=O)c1cnn(CC(O)c2ccccc2)c1NC(=O)Nc1ccccc1` (stereo not drawn), the outcome was inactive.

For the compound `CCOC(=O)c1cnn(CC(O)c2ccccc2)c1NC(=O)NC(C)C` (stereo not drawn), the outcome was inactive.

The target of a further assay is Mitogen-activated protein kinase 14 (Homo sapiens) (UniProt Q16539). Kind of assay: Binding affinity to p38alpha.
Mitogen-activated protein kinase 14 (Homo sapiens), sequence (Q16539 whole entry): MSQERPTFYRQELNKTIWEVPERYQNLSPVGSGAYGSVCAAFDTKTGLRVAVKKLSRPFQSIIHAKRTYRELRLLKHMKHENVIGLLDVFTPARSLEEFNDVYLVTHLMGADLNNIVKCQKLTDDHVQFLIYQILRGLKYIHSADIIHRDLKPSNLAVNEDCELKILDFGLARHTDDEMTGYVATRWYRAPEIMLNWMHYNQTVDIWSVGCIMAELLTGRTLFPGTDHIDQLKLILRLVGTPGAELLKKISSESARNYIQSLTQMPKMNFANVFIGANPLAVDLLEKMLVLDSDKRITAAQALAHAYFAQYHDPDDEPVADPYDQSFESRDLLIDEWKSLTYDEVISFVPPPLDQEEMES
Settings: not given
As for `CCOC(=O)c1cnn(CC(O)c2ccccc2)c1NC(=O)NCc1ccccc1` (stereo not drawn), the outcome was inactive.

Take `CCOC(=O)c1cnn(CC(O)c2ccccc2)c1NC(=O)Nc1ccccc1` (stereo not drawn): the result was inactive.

For the compound `CCOC(=O)c1cnn(CC(O)c2ccccc2)c1NC(=O)NC(C)C` (stereo not drawn), the outcome was inactive.

The next assay has as its target Mitogen-activated protein kinase 11 (Homo sapiens) (UniProt Q15759). Kind of assay: Binding affinity to p38beta2.
Settings: not given
In the case of `CCOC(=O)c1cnn(CC(O)c2ccccc2)c1NC(=O)NCc1ccccc1` (stereo not drawn), the outcome was inactive.

Take `CCOC(=O)c1cnn(CC(O)c2ccccc2)c1NC(=O)Nc1ccccc1` (stereo not drawn): the outcome was inactive.

As for `CCOC(=O)c1cnn(CC(O)c2ccccc2)c1NC(=O)NC(C)C` (stereo not drawn), the result was inactive.

A further assay concerns the target T4, Mitogen-activated protein kinase 12 (Homo sapiens) (UniProt P53778).
T4 sequence (whole entry): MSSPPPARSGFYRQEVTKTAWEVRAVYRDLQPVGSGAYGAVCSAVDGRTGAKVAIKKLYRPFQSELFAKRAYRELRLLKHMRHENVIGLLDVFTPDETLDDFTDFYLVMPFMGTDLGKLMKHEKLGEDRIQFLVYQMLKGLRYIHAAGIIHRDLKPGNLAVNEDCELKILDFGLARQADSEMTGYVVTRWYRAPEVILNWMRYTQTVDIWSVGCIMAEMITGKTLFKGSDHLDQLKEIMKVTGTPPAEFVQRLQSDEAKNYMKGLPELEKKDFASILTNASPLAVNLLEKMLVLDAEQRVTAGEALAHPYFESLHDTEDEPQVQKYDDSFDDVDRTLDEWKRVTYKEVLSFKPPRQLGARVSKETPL
Kind of assay: Binding affinity to p38-gamma.
Settings: not given
With `CCOC(=O)c1cnn(CC(O)c2ccccc2)c1NC(=O)NCc1ccccc1` (stereo not drawn), the outcome was inactive.

`CCOC(=O)c1cnn(CC(O)c2ccccc2)c1NC(=O)Nc1ccccc1` (stereo not drawn): the outcome was inactive.

Take `CCOC(=O)c1cnn(CC(O)c2ccccc2)c1NC(=O)NC(C)C` (stereo not drawn): the outcome was inactive.

Another assay addresses Mitogen-activated protein kinase 8 (Homo sapiens) (UniProt P45983). Kind of assay: Binding affinity to JNK1.
Settings: not given
For the compound `CCOC(=O)c1cnn(CC(O)c2ccccc2)c1NC(=O)NCc1ccccc1` (stereo not drawn), the outcome was inactive.

On to `CCOC(=O)c1cnn(CC(O)c2ccccc2)c1NC(=O)Nc1ccccc1` (stereo not drawn), for which the result was inactive.

As for `CCOC(=O)c1cnn(CC(O)c2ccccc2)c1NC(=O)NC(C)C` (stereo not drawn), the result was inactive.

The next assay addresses Mitogen-activated protein kinase 9 (Homo sapiens) (UniProt P45984). Kind of assay: Binding affinity to JNK2.
Settings: not given
Turning to `CCOC(=O)c1cnn(CC(O)c2ccccc2)c1NC(=O)NCc1ccccc1` (stereo not drawn), the outcome was inactive.

For `CCOC(=O)c1cnn(CC(O)c2ccccc2)c1NC(=O)Nc1ccccc1` (stereo not drawn), the result was inactive.

`CCOC(=O)c1cnn(CC(O)c2ccccc2)c1NC(=O)NC(C)C` (stereo not drawn): the outcome was inactive.

The next assay deals with RAC-alpha serine/threonine-protein kinase (Homo sapiens) (UniProt P31749). Kind of assay: Binding affinity to Akt1.
RAC-alpha serine/threonine-protein kinase (Homo sapiens), sequence (P31749 whole entry): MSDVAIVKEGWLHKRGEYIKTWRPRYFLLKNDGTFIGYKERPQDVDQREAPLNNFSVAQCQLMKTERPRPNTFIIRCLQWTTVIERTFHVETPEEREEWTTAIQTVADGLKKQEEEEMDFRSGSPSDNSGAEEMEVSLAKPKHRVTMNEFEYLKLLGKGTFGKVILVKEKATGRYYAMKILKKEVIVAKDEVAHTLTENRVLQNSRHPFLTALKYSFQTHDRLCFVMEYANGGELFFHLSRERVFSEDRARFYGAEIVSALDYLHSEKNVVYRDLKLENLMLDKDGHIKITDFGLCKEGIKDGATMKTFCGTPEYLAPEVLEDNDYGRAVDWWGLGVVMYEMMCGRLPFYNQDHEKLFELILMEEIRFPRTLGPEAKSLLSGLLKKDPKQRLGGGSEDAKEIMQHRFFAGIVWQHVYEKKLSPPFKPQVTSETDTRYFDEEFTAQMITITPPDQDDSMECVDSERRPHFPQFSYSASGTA
Settings: not given
On to `CCOC(=O)c1cnn(CC(O)c2ccccc2)c1NC(=O)NCc1ccccc1` (stereo not drawn), for which the result was inactive.

Regarding `CCOC(=O)c1cnn(CC(O)c2ccccc2)c1NC(=O)Nc1ccccc1` (stereo not drawn), the outcome was inactive.

As to `CCOC(=O)c1cnn(CC(O)c2ccccc2)c1NC(=O)NC(C)C` (stereo not drawn), the outcome was inactive.

The target in a further assay is T5, C-X-C chemokine receptor type 1 (Homo sapiens) (UniProt P25024).
T5 sequence (whole entry): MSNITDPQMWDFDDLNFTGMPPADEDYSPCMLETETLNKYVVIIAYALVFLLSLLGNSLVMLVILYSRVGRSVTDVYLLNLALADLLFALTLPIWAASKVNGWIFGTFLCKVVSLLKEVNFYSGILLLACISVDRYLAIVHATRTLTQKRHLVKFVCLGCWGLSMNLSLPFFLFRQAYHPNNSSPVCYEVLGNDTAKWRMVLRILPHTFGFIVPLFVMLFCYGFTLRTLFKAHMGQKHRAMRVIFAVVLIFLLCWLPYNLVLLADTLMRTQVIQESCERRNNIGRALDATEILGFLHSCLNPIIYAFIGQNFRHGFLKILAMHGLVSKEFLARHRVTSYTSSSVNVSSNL
Kind of assay: Binding affinity to CXCR1.
Settings: not given
`CCOC(=O)c1cnn(CC(O)c2ccccc2)c1NC(=O)NCc1ccccc1` (stereo not drawn): the result was inactive.

On to `CCOC(=O)c1cnn(CC(O)c2ccccc2)c1NC(=O)Nc1ccccc1` (stereo not drawn), for which the outcome was inactive.

Turning to `CCOC(=O)c1cnn(CC(O)c2ccccc2)c1NC(=O)NC(C)C` (stereo not drawn), the outcome was inactive.
